Data: ChEMBL document CHEMBL3856229, “Hybrid Antibiotic Overcomes Resistance in P. aeruginosa by Enhancing Outer Membrane Penetration and Reducing Efflux” (J Med Chem, 2016)
≈ marks a conversion by molar mass, not a printed value.

Legend:
[1] = tested on: Pseudomonas aeruginosa; experiment: Antibacterial activity against multidrug/extremely drug-resistant/colistin-susceptible Pseudomonas aeruginosa isolate 259-96918; assay type: functional
[2] = tested on: Enterococcus faecium; experiment: Antibacterial activity against Enterococcus faecium ATCC 27270 after 24 hrs by microtitre broth dilution method; assay type: functional; settings: ATCC 27270, 24 h
[3] = tested on: Escherichia coli; experiment: Antibacterial activity against amikacin-resistant Escherichia coli isolate CAN-ICU 63074 after 24 hrs by microtitre broth dilution method; assay type: functional; settings: isolate CAN-ICU 63074, 24 h
[4] = tested on: Pseudomonas aeruginosa; experiment: Antibacterial activity against multidrug/extremely drug-resistant/colistin-susceptible Pseudomonas aeruginosa isolate 260-97103; assay type: functional
[5] = tested on: Pseudomonas aeruginosa; experiment: Antibacterial activity against Pseudomonas aeruginosa ATCC 27853 after 24 hrs by microtitre broth dilution method; assay type: functional; settings: ATCC 27853, 24 h
[6] = Inhibition of Pseudomonas aeruginosa DNA gyrase A assessed as inhibition of DNA supercoiling using PBR322 DNA as substrate after 30 mins by SYBR Gold staining based agarose gel electrophoresis
[7] = tested on: Pseudomonas aeruginosa; experiment: Antibacterial activity against gentamicin-resistant Pseudomonas aeruginosa isolate CAN-ICU 62308 after 24 hrs by microtitre broth dilution method; assay type: functional; settings: isolate CAN-ICU 62308, 24 h
[8] = tested on: Escherichia coli; experiment: Antibacterial activity against Escherichia coli ATCC 25922 after 24 hrs by microtitre broth dilution method; assay type: functional; settings: ATCC 25922, 24 h
[9] = tested on: Klebsiella pneumoniae; experiment: Antibacterial activity against Klebsiella pneumoniae ATCC 13883 after 24 hrs by microtitre broth dilution method; assay type: functional; settings: ATCC 13883, 24 h
[10] = tested on: Enterococcus faecalis; experiment: Antibacterial activity against Enterococcus faecalis ATCC 29212 after 24 hrs by microtitre broth dilution method; assay type: functional; settings: ATCC 29212, 24 h
[11] = tested on: Pseudomonas aeruginosa; experiment: Antibacterial activity against multidrug/extremely drug-resistant/colistin-susceptible Pseudomonas aeruginosa isolate 264-104354; assay type: functional
[12] = tested on: Acinetobacter baumannii; experiment: Antibacterial activity against Acinetobacter baumannii isolate CAN-ICU 63169 after 24 hrs by microtitre broth dilution method; assay type: functional; settings: isolate CAN-ICU 63169, 24 h
[13] = tested on: Streptococcus pneumoniae; experiment: Antibacterial activity against Streptococcus pneumoniae ATCC 49619 after 24 hrs by microtitre broth dilution method; assay type: functional; settings: ATCC 49619, 24 h
[14] = tested on: Pseudomonas aeruginosa; experiment: Antibacterial activity against gentamicin/tobramycin-resistant Pseudomonas aeruginosa isolate CANWARD-2011 96846 after 24 hrs by microtitre broth dilution method; assay type: functional; settings: isolate CANWARD-2011 96846, 24 h
[15] = tested on: Staphylococcus epidermidis; experiment: Antibacterial activity against methicillin-susceptible Staphylococcus epidermidis isolate CANWARD-2008 81388 after 24 hrs by microtitre broth dilution method; assay type: functional; settings: isolate CANWARD-2008 81388, 24 h
[16] = tested on: Pseudomonas aeruginosa; experiment: Antibacterial activity against multidrug/extremely drug-resistant/colistin-susceptible Pseudomonas aeruginosa isolate 262-101856; assay type: functional
[17] = tested on: Staphylococcus aureus; experiment: Antibacterial activity against Staphylococcus aureus ATCC 29213 after 24 hrs by microtitre broth dilution method; assay type: functional; settings: ATCC 29213, 24 h
[18] = tested on: Pseudomonas aeruginosa; experiment: Antibacterial activity against Pseudomonas aeruginosa PAO1; assay type: functional
[19] = tested on: Stenotrophomonas maltophilia; experiment: Antibacterial activity against Stenotrophomonas maltophilia isolate CAN-ICU 62584 after 24 hrs by microtitre broth dilution method; assay type: functional; settings: isolate CAN-ICU 62584, 24 h
[20] = tested on: Staphylococcus epidermidis; experiment: Antibacterial activity against methicillin-resistant Staphylococcus epidermidis isolate CAN-ICU 61589 after 24 hrs by microtitre broth dilution method; assay type: functional; settings: isolate CAN-ICU 61589, 24 h
[21] = tested on: Escherichia coli; experiment: Antibacterial activity against gentamicin/tobramycin/ciprofloxacin-resistant Escherichia coli isolate CANWARD-2011 97615 harboring AAC3-2A after 24 hrs by microtitre broth dilution method; assay type: functional; settings: isolate CANWARD-2011 97615, 24 h
[22] = tested on: Escherichia coli; experiment: Antibacterial activity against gentamicin-resistant Escherichia coli isolate CAN-ICU 61714 after 24 hrs by microtitre broth dilution method; assay type: functional; settings: isolate CAN-ICU 61714, 24 h
[23] = tested on: Staphylococcus aureus; experiment: Antibacterial activity against methicillin-resistant Staphylococcus aureus ATCC 33592 after 24 hrs by microtitre broth dilution method; assay type: functional; settings: ATCC 33592, 24 h
[24] = Inhibition of circular DNA translation in Escherichia coli S30 extract after 60 mins by luciferase reporter gene assay
Outline: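 Translation was run in an E. coli S30 extract with a luciferase read-out. Luminescence is expressed as a percentage of the no-antibiotic control, taken as 100%.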

[25] = tested on: Pseudomonas aeruginosa; experiment: Antibacterial activity against multidrug-resistant/tobramycin-susceptible Pseudomonas aeruginosa isolate 86053; assay type: functional
[26] = tested on: Pseudomonas aeruginosa; experiment: Antibacterial activity against multidrug-resistant/tobramycin-susceptible Pseudomonas aeruginosa isolate 86141; assay type: functional
[27] = tested on: Pseudomonas aeruginosa; experiment: Antibacterial activity against multidrug/extremely drug-resistant/colistin-susceptible Pseudomonas aeruginosa isolate 100036; assay type: functional
[28] = tested on: Pseudomonas aeruginosa; experiment: Antibacterial activity against multidrug-resistant/tobramycin-susceptible Pseudomonas aeruginosa isolate 86079; assay type: functional
[29] = tested on: Pseudomonas aeruginosa; experiment: Antibacterial activity against multidrug-resistant/tobramycin-susceptible Pseudomonas aeruginosa isolate 86052; assay type: functional
[30] = tested on: Pseudomonas aeruginosa; experiment: Antibacterial activity against pandrug-resistant Pseudomonas aeruginosa isolate 101243; assay type: functional
[31] = tested on: Pseudomonas aeruginosa; experiment: Antibacterial activity against multidrug-resistant/tobramycin-susceptible Pseudomonas aeruginosa isolate 92014; assay type: functional
[32] = tested on: Pseudomonas aeruginosa; experiment: Antibacterial activity against multidrug/extremely drug-resistant/colistin-susceptible Pseudomonas aeruginosa isolate 101885; assay type: functional
[33] = tested on: Pseudomonas aeruginosa; experiment: Antibacterial activity against multidrug-resistant/tobramycin-susceptible Pseudomonas aeruginosa isolate 85322; assay type: functional
[34] = tested on: Pseudomonas aeruginosa; experiment: Antibacterial activity against multidrug-resistant/tobramycin-susceptible Pseudomonas aeruginosa isolate 83182; assay type: functional
[35] = tested on: Pseudomonas aeruginosa; experiment: Antibacterial activity against multidrug-resistant/tobramycin-susceptible Pseudomonas aeruginosa isolate 80621; assay type: functional
[36] = tested on: Pseudomonas aeruginosa; experiment: Antibacterial activity against multidrug-resistant/tobramycin-susceptible Pseudomonas aeruginosa isolate 84745; assay type: functional
[37] = tested on: Pseudomonas aeruginosa; experiment: Antibacterial activity against multidrug-resistant/tobramycin-susceptible Pseudomonas aeruginosa isolate 86067; assay type: functional
[38] = tested on: Pseudomonas aeruginosa; experiment: Antibacterial activity against pandrug-resistant Pseudomonas aeruginosa isolate 91433; assay type: functional
[39] = tested on: Pseudomonas aeruginosa; experiment: Antibacterial activity against multidrug-resistant/tobramycin-susceptible Pseudomonas aeruginosa isolate 79199; assay type: functional
[40] = tested on: Pseudomonas aeruginosa; experiment: Antibacterial activity against multidrug-resistant/tobramycin-susceptible Pseudomonas aeruginosa isolate 108590; assay type: functional

SMILES | MIC [1] [µg/mL] | MIC [2] [µg/mL] | MIC [3] [µg/mL] | MIC [4] [µg/mL] | MIC [5] [µg/mL] | IC50 [6] [nM] | MIC [7] [µg/mL] | MIC [8] [µg/mL] | MIC [9] [µg/mL] | MIC [10] [µg/mL] | MIC [11] [µg/mL] | MIC [12] [µg/mL] | MIC [13] [µg/mL] | MIC [14] [µg/mL] | MIC [15] [µg/mL] | MIC [16] [µg/mL] | MIC [17] [µg/mL] | MIC [18] [µg/mL] | MIC [19] [µg/mL] | MIC [20] [µg/mL] | further results
COc1c(N2C[C@@H]3CCCN(CCCCCCCCCCCCOC[C@H]4O[C@H](O[C@@H]5[C@@H](O)[C@H](O[C@H]6O[C@H](CN)[C@@H](O)C[C@H]6N)[C@@H](N)C[C@H]5N)[C@H](O)[C@@H](N)[C@@H]4O)[C@@H]3C2)c(F)cc2c(=O)c(C(=O)O)cn(C3CC3)c12.Cl.Cl.Cl.Cl.Cl | > 32 | 16 | 64 | 32 | 64 | 2600 | 32 | 16 | 16 | 32 | > 32 | > 128 | 64 | 64 | 8 | > 32 | 16 | > 32 | > 128 | 8 | MIC [21]: 128 µg/mL; MIC [22]: 64 µg/mL; MIC [23]: 16 µg/mL
COc1c(N2C[C@@H]3CCCN(CCCCCCCCCCCCO[C@H]4[C@@H](O[C@@H]5[C@@H](O)[C@H](O[C@H]6O[C@H](CN)[C@@H](O)C[C@H]6N)[C@@H](N)C[C@H]5N)O[C@H](CO)[C@@H](O)[C@@H]4N)[C@@H]3C2)c(F)cc2c(=O)c(C(=O)O)cn(C3CC3)c12.Cl.Cl.Cl.Cl.Cl | > 32 | 16 | 32 | > 32 | 16 | 2100 | 128 | 4 | 4 | 32 | 32 | 128 | 32 | > 128 | 2 | 32 | 4 | > 32 | > 128 | 8 | IC50 [24]: 130 nM; MIC [21]: 128 µg/mL; MIC [22]: 64 µg/mL; MIC [23]: 8 µg/mL
NCC[C@H](O)C(=O)N[C@@H]1C[C@H](N)[C@@H](O[C@H]2O[C@H](CN)[C@@H](O)[C@H](O)[C@H]2O)[C@H](O)[C@H]1O[C@H]1O[C@H](CO)[C@@H](O)[C@H](N)[C@H]1O [AMIKACIN] |  |  | 32 (≈ 54.6 µM) |  |  |  |  |  |  |  |  |  |  |  |  |  |  |  |  |  | 
Cc1nnc(SCC2=C(C(=O)O)N3C(=O)[C@@H](NC(=O)Cn4cnnn4)[C@H]3SC2)s1 [CEFAZOLIN] |  |  |  |  |  |  |  |  |  |  |  |  |  |  |  |  |  |  |  | > 32 | 
CO/N=C(\C(=O)N[C@@H]1C(=O)N2C(C(=O)[O-])=C(C[N+]3(C)CCCC3)CS[C@H]12)c1csc(N)n1 [CEFEPIME] | > 64 |  |  | 16 (≈ 33.3 µM) |  |  |  |  |  |  | 32 (≈ 66.6 µM) |  |  |  |  | 32 (≈ 66.6 µM) |  |  |  |  | MIC [25]: 64 µg/mL (≈ 133 µM); MIC [26]: 16 µg/mL (≈ 33.3 µM); MIC [27]: 4 µg/mL (≈ 8.32 µM); MIC [28]: 32 µg/mL (≈ 66.6 µM); MIC [29]: 16 µg/mL (≈ 33.3 µM); MIC [30]: 64 µg/mL (≈ 133 µM); MIC [31]: 16 µg/mL (≈ 33.3 µM); MIC [32]: 8 µg/mL (≈ 16.6 µM); MIC [33]: 16 µg/mL (≈ 33.3 µM); MIC [34]: 16 µg/mL (≈ 33.3 µM); MIC [35]: 8 µg/mL (≈ 16.6 µM); MIC [36]: 16 µg/mL (≈ 33.3 µM); MIC [37]: 64 µg/mL (≈ 133 µM); MIC [38]: 16 µg/mL (≈ 33.3 µM); MIC [39]: 32 µg/mL (≈ 66.6 µM)
CC(C)(O/N=C(\C(=O)N[C@@H]1C(=O)N2C(C(=O)[O-])=C(C[n+]3ccccc3)CS[C@H]12)c1csc(N)n1)C(=O)O [CEFTAZIDIME] |  |  |  |  |  |  |  |  |  |  |  |  |  |  |  |  |  |  |  |  | MIC [25]: > 32 µg/mL; MIC [26]: > 32 µg/mL; MIC [28]: > 32 µg/mL; MIC [29]: > 32 µg/mL; MIC [31]: > 32 µg/mL; MIC [40]: 32 µg/mL (≈ 58.5 µM); MIC [33]: > 32 µg/mL; MIC [34]: > 32 µg/mL; MIC [35]: > 32 µg/mL; MIC [36]: > 32 µg/mL; MIC [37]: > 32 µg/mL; MIC [39]: 32 µg/mL (≈ 58.5 µM)
